# An excerpt weighted towards active compounds, which were near 4.4% of everything screened.
# MPTP block = permeability transition pore inhibition | isolated mouse mitochondria, Ca2+ swelling absorbance, 30 min | inhibition, % at 10 µM | 360,000 compounds, 1.4% hits | AID 602449;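 active = inhibition of 50% or more, scaled per plate between neutral and stimulator controls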;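 also: 0% = DMSO wells given calcium and 100% = 1 mM EGTA wells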
# EBI2 antag = EBI2 (human) antagonism | inhibition, % at 5 µM | P32249 | AID 651636 | 360,000 compounds, 0.81% hits | EBI2 beta-arrestin recruitment, luminescence, 7a,25-OHC stimulated; in the data active = inhibition above about 38%;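 also: enzyme fragment complementation signal reports receptor beta-arrestin coupling in cells; 0% = agonist plus DMSO wells and 100% = wells without agonist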
# SENP1 inh = SENP1 (human) catalytic domain inhibition | Q9P0U3 | recombinant SENP1 catalytic domain, CyPet-SUMO1-YPet FRET cleavage | inhibition, % at 10 µM | 360,000 compounds, 0.21% hits | AID 624204;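 active = inhibition at least 30% at 10 µM, raw YFP signal under a set limit, fluorescence ratio 0.5 to 1.5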;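 also: 0% = enzyme with DMSO and 100% = no enzyme wells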
# Target sequence (Q9P0U3 419-644 limits assumed): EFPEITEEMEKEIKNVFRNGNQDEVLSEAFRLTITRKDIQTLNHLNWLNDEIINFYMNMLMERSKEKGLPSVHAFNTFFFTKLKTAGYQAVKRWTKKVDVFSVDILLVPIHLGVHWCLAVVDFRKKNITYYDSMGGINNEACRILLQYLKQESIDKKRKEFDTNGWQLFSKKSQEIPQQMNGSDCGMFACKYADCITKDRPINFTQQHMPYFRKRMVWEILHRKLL
#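 Test system: recombinant human SENP1 catalytic domain, His6-tagged / Medium: pH 8 Tris buffer with EDTA, NaCl, BME, BSA, NP40, catalase / Also added: SUMO1 FRET substrate flanked by Cypet and Ypet, 25 nM / Times: 50 min reaction at room temperature / Signal: FRET, CFP and YFP emission / Control set: no-enzyme low control and enzyme-plus-DMSO high control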
# GRIN3A LBD mod = NR3A (human) ligand-binding domain modulation; Tm shift relative to glycine control, % at 25 µM; 340,000 compounds, 2.5% hits; NR3A LBD differential scanning fluorimetry, Tm shift; 0% = protein alone, 100% = glycine-bound protein;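 active = melting temperature shift of at least 10% of the positive control shift, at one fixed dose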
# Numbers without * were called inactive; x = not tested or not shown.
SMILES,MPTP block,EBI2 antag,SENP1 inh,GRIN3A LBD mod
Cc1ccc2nc(C)c(C(=O)N/N=C/c3ccco3)cc2c1,0.6,-1.1,0.4,11.5*
CCOC(=O)c1c(-c2cccs2)csc1NC(=O)CN1CCOCC1,-0.6,4.8,-0.8,22.7*
O=C(Nc1ccc(S(=O)(=O)N2CCCC2)cc1)c1ccc([N+](=O)[O-])o1,0.3,-31.4,-0.9,27.3*
CCN1CCN(C(=O)c2cc3cc4cc(OC)ccc4nc3s2)CC1,-2.0,-8.3,-1.8,-0.3
CC1CCCCN1C(=O)CSc1nnc2c(n1)[nH]c1ccc(F)cc12 (stereo not drawn),-0.2,-7.4,-0.2,-3.7
O=C(O)c1ccc(-c2ccc(/C=N/Nc3ccc([N+](=O)[O-])cc3)o2)cc1,15.2,16.6,-37.5,10.1*
COc1ccc(/C=C/C(=O)Nc2ccccc2C(=O)O)cc1,1.3,-2.8,1.2,19.6*
Nc1nc2c(ncn2[C@@H]2O[C@H](CNC(=O)[C@H](N)Cc3cncn3COCc3ccccc3)[C@@H](O)[C@H]2O)c(=O)[nH]1,-1.1,-6.7,-4.0,x
CC(C)c1ccc(NNC(=O)C2CCC2)cc1,4.6,-11.5,0.2,-0.3
Cc1nnc(SCC(=O)Nc2cccc(Cl)c2)n1CC1CCCO1 (stereo not drawn),-1.4,-5.7,-3.5,-3.3
COc1ccccc1C(=O)C1CCCN(C(=O)C2=CC(=O)CC(C)(C)O2)C1 (stereo not drawn),-0.3,-0.2,0.7,-2.6
C/C(=N/N=C(\C)c1ccccc1O)c1ccccc1O,3.7,-7.2,68.1,4.9
CCCOc1ccc(-c2c(C(=O)N/N=C/c3ccc(OC)cc3)nnn2-c2nonc2N)cc1,-1.9,-0.3,1.4,10.4*
CN(C)c1ccc(S(=O)(=O)N2CCCCC2)cc1NC(=O)CCNC(=O)c1ccccc1Cl,-0.8,6.6,-7.5,3.3
CCc1cc2c(SCC#N)ncnc2s1,0.2,-23.2,-3.9,-1.5
O=C(CSc1nc2ccc(NC(=O)c3ccccc3C(=O)O)cc2s1)Nc1ccc(F)c([N+](=O)[O-])c1,-1.0,-12.8,6.7,18.3*
COC(=O)C(C(=O)OC)c1ccc(-n2cccc2)cc1,-0.1,-1.1,1.4,-0.4
C=CCn1c2ccccc2c2nnc(SCCN3CCOCC3)nc21,-1.8,10.7,-0.7,3.6
CCc1cccc2c(C(=O)COC(=O)c3ccc([N+](=O)[O-])s3)c[nH]c12,1.8,4.0,0.9,10.5*
CCNC(=O)/C(C#N)=C/c1c(N(Cc2ccccc2)Cc2ccccc2)nc2ccccn2c1=O,-10.6,2.3,-22.8,21.8*
COc1cc(NC(=S)NC2CC2)c(OC)cc1Cl,1.8,3.0,-0.3,-2.8
Oc1ccc(F)c(CN2CCN(c3ncc(Cc4ccccc4)cn3)CC2)c1,1.7,-2.9,4.7,x
N#Cc1ccc(OCC(=O)Nc2ccc(S(=O)(=O)N3CCOCC3)cc2)cc1,-0.8,-3.2,-1.3,1.9
Oc1ccc(-c2csc(-c3c[nH]c4ccccc34)n2)c(O)c1,28.5,0.9,0.0,34.4*
Cc1cc(Oc2ccc(N)cn2)ccc1Cl,1.1,15.9,-22.3,13.9*
SMILES,MPTP block,EBI2 antag,SENP1 inh,GRIN3A LBD mod
Cc1ccc(NC(=O)Nc2ccc3c(c2)CCC3)cc1,1.3,-9.5,-0.8,7.8
CC(C)c1ccc(NC(=O)COC(=O)CSc2nnc(N)s2)cc1,-4.0,-10.9,2.9,13.0*
CCOc1ccc(-n2ccn(CC(=O)NCCc3ccccc3)c(=O)c2=O)cc1,-1.9,-5.1,1.3,7.9
CCOC(=O)C1=NN(C(=O)c2ccc(C)cc2)C(O)(c2ccc(Cl)cc2)C1 (stereo not drawn),34.8,15.1,31.0*,-13.2
O=[N+]([O-])c1ccc(/C=N/Nc2cc(Cl)nc(-c3ccccc3)n2)cc1,5.0,-4.2,-9.5,-0.6
O=C(COc1ccc(-c2ccccc2)cc1)N/N=C/c1cc(O)ccc1Br,13.3,5.5,2.1,20.2*
CC(=O)Nc1ccc(S(=O)(=O)Nc2cccc(C(=O)Nc3ccccc3C(=O)O)c2)cc1,-0.4,-11.0,0.2,4.9
CC(=O)Nc1ccc(NC(=O)CS(=O)(=O)Cc2ccccc2)cc1,-1.4,-3.2,2.6,12.6*
COc1cccc(/C=C/C(=O)Nc2cccc(C(C)=O)c2)c1OC,-0.7,12.7,2.5,15.3*
CC1CN(c2nnc(-c3ccccc3)c3ccccc23)CC(C)O1 (stereo not drawn),-0.1,-3.3,1.5,-0.6
COc1cc(/C=N/Nc2nnc3c(n2)[nH]c2ccccc23)ccc1O,0.1,8.9,4.0,9.7
CC(=O)N/C(=C\c1ccccc1)C(=O)OC(C)C(=O)c1ccccc1 (stereo not drawn),-0.9,7.5,0.9,0.4

# High-throughput results as filed in PubChem.
